Test results reported in ChEMBL document CHEMBL1156563, “Synthesis and antiproliferative evaluation of amide-containing flavone and isoflavone derivatives” (Bioorg Med Chem, 2008).

Assays:
NCI-H661 = assay: Antiproliferative activity against human NCI-H661 cells after 72 hrs by MTT assay; format: functional; conditions: NCI-H661, 72 h
Procedure, shortened: (§1)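 Cells were exposed to a range of concentrations for 72 h. Compounds came from 20 mM stocks in 100% DMSO. Cells were then given MEM with 0.4 mg/mL MTT for 2 h, and formazan was read at 570 nm. GI50 was taken from percentage conversion relative to mock-treated controls and reported as mean SD of three independent experiments.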

[1] = Antiproliferative activity against human NPC-TW01 cells after 72 hrs by MTT assay; format: functional; conditions: NPC-TW01, 72 h; procedure, shortened: as §1
MT2 = assay: Antiproliferative activity against human MT2 cells after 72 hrs by MTT assay; format: functional; conditions: MT2, 72 h; procedure, shortened: as §1
[2] = Cell cycle arrest in human NPC-TW01 cells assessed as accumulation at S phase at 10.5 uM after 72 hrs by flow cytometry; format: functional, cell-based
Procedure, shortened: (§2)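 Exponentially growing cells were treated for 72 h. Controls received complete medium with 0.5% DMSO for 72 h. Cells were fixed, incubated with RNase and stained. DNA content was measured on a FACScan flow cytometer, and the percentage of cells in each cell-cycle phase was determined.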

[3] = Cell cycle arrest in human NPC-TW01 cells assessed as accumulation at G2/M phase at 10.5 uM after 72 hrs by flow cytometry; format: functional, cell-based; procedure, shortened: as §2
[4] = Cell cycle arrest in human NPC-TW01 cells assessed as accumulation at sub-G1 phase at 10.5 uM after 72 hrs by flow cytometry; format: functional, cell-based; procedure, shortened: as §2
[5] = Cell cycle arrest in human NPC-TW01 cells assessed as accumulation at S phase at 6.0 uM after 72 hrs by flow cytometry; format: functional, cell-based; procedure, shortened: as §2
[6] = Cell cycle arrest in human NPC-TW01 cells assessed as accumulation at sub-G1 phase at 6.0 uM after 72 hrs by flow cytometry; format: functional, cell-based; procedure, shortened: as §2
[7] = Cell cycle arrest in human NPC-TW01 cells assessed as accumulation at G0/G1 phase at 6.0 uM after 72 hrs by flow cytometry; format: functional, cell-based; procedure, shortened: as §2
[8] = Cell cycle arrest in human NPC-TW01 cells assessed as accumulation at G2/M phase at 6.0 uM after 72 hrs by flow cytometry; format: functional, cell-based; procedure, shortened: as §2
[9] = Cell cycle arrest in human NPC-TW01 cells assessed as accumulation at G0/G1 phase at 48.0 uM after 72 hrs by flow cytometry; format: functional, cell-based; procedure, shortened: as §2
[10] = Cell cycle arrest in human NPC-TW01 cells assessed as accumulation at S phase at 48.0 uM after 72 hrs by flow cytometry; format: functional, cell-based; procedure, shortened: as §2
[11] = Cell cycle arrest in human NPC-TW01 cells assessed as accumulation at G2/M phase at 48.0 uM after 72 hrs by flow cytometry; format: functional, cell-based; procedure, shortened: as §2
[12] = Cell cycle arrest in human NPC-TW01 cells assessed as accumulation at sub-G1 phase at 48.0 uM after 72 hrs by flow cytometry; format: functional, cell-based; procedure, shortened: as §2

| SMILES | GI50 (NCI-H661) [µM] | GI50 [1] [µM] | GI50 (MT2) [µM] | also measured |
| --- | --- | --- | --- | --- |
| O=C(COc1ccc2oc(-c3ccccc3)cc(=O)c2c1)Nc1ccc(-c2ccccc2)cc1 | 9.71 | 0.64 | > 10 |  |
| O=C(COc1ccc2c(=O)c(-c3ccccc3)coc2c1)Nc1ccccc1 | > 10 | > 10 | > 10 |  |
| O=C(COc1ccc2c(=O)cc(-c3ccccc3)oc2c1)Nc1ccccc1 | > 10 | > 10 | > 10 |  |
| COc1ccc(NC(=O)COc2ccc3c(=O)cc(-c4ccccc4)oc3c2)cc1 | 5.5 | 5.97 | 6.7 |  |
| O=C(COc1ccc2c(=O)cc(-c3ccccc3)oc2c1)Nc1ccc(F)cc1 | 5.77 | > 10 | 6.41 |  |
| O=C(COc1ccc2oc(-c3ccccc3)cc(=O)c2c1)Nc1ccc2ccccc2c1 | 6.71 | 6.75 | > 10 |  |
| COc1ccc(NC(=O)COc2ccc3oc(-c4ccccc4)cc(=O)c3c2)cc1 | 0.84 | 0.71 | 3.01 | Activity [2]: 13.6%; Activity [3]: 5.3%; Activity [4]: 3.3% |
| O=c1cc(-c2ccccc2)oc2ccc(OC/C(=N\O)c3ccc(F)cc3)cc12 |  |  |  | Activity [5]: 33.2%; Activity [6]: 1.7%; Activity [7]: 22.3%; Activity [8]: 42.8% |
| O=C(COc1ccc2c(=O)cc(-c3ccccc3)oc2c1)Nc1ccc(-c2ccccc2)cc1 | 1.28 | 1.61 | 2.48 |  |
| O=C(COc1ccc2c(=O)c(-c3ccccc3)coc2c1)Nc1ccc(F)cc1 | > 10 | 0.55 | 2.5 |  |
| COc1ccc(/C(COc2ccc3oc(-c4ccccc4)cc(=O)c3c2)=N/O)cc1 |  |  |  | Activity [9]: 0.5%; Activity [10]: 27.5%; Activity [11]: 70.8%; Activity [12]: 1.2% |
